According to ChEMBL document CHEMBL1240507, “Peptidic HIV integrase inhibitors derived from HIV gene products: structure-activity relationship studies” (Bioorg Med Chem, 2010):
Calls of active or inactive are those of the source. The rule behind the calls is not given here.

How the values were obtained:
[1] = test system: MT4; test: Cytotoxicity against human MT4 cells at 10 uM after 6 to 7 days; type: cell-based; details: mt4, 10 µM
[2] = molecular target: T1, Human immunodeficiency virus type 1 integrase (Human immunodeficiency virus 1, UniProt Q7ZJM1); test: Inhibition of HIV1 integrase 3'-processing activity expressed in Escherichia coli after 60 mins
T1 sequence (Q7ZJM1 whole entry): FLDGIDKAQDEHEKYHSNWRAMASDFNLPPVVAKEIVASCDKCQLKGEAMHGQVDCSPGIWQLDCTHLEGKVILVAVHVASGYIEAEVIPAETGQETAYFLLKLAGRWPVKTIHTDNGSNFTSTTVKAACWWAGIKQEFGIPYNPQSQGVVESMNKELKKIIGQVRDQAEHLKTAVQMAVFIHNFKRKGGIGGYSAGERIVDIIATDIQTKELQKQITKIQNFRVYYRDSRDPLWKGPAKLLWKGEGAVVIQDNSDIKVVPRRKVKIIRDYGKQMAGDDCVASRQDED
Procedure, shortened: (§1)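 Recombinant IN was expressed in and purified from E. coli, with 10% glycerol in all buffers. Reactions contained 400 nM IN, 20 nM 5'-end [³²P]-labeled oligonucleotide substrate and inhibitor at varied concentrations, with 10% DMSO alone as control. Reactions were stopped with EDTA/formamide loading dye. IC50 came from a logistic nonlinear fit.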

[3] = molecular target: T1, Human immunodeficiency virus type 1 integrase; test: Inhibition of HIV1 integrase strand transfer activity expressed in Escherichia coli after 60 mins; procedure, shortened: as §1
[4] = test system: Human immunodeficiency virus 1; test: Antiviral activity against HIV1 HXB2 infected in human MT4 cells assessed as protection against virus-induced cell death at 10 uM after 6 to 7 days by luciferase assay; type: functional, organism-based
Procedure, shortened: (§2)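 MT-4 luciferase reporter cells (1×10^3 cells) were infected with HIV-1 HXB2 in the presence of peptides at various concentrations. At 6–7 days post-infection, cells were lysed and luciferase activity was read by chemiluminescence.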

[5] = test system: Human immunodeficiency virus 1; test: Antiviral activity against HIV1 HXB2 infected in human MT4 cells assessed as protection against virus-induced cell death at 1.25 uM after 6 to 7 days by luciferase assay; type: functional, organism-based; procedure, shortened: as §2
[6] = test system: Human immunodeficiency virus 1; test: Antiviral activity against HIV1 HXB2 infected in human MT4 cells assessed as protection against virus-induced cell death at 2.5 to 5 uM after 6 to 7 days by luciferase assay; type: functional, organism-based; procedure, shortened: as §2
[7] = test system: Human immunodeficiency virus 1; test: Antiviral activity against HIV1 HXB2 infected in human MT4 cells assessed as protection against virus-induced cell death after 6 to 7 days by luciferase assay; type: functional, organism-based; procedure, shortened: as §2
[8] = test system: Human immunodeficiency virus 1; test: Antiviral activity against HIV1 HXB2 infected in human MT4 cells assessed as protection against virus-induced cell death at 5 uM after 6 to 7 days by luciferase assay; type: functional, organism-based
Procedure, shortened: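 MT-4 luciferase reporter cells (1×10^3 per well) infected with HIV-1 HXB2 while exposed to a range of peptide concentrations. After 6–7 days post-infection, cells were lysed, luciferase activity was measured with a Steady-Glo kit, and chemiluminescence was read on a luminometer.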

[9] = test system: MT4; test: Cytotoxicity against human MT4 cells at >5 uM after 6 to 7 days; type: cell-based

| Compound | Activity [1] | Activity [7] | further results |
| --- | --- | --- | --- |
| CC[C@H](C)[C@H](NC(=O)[C@H](CCCNC(=N)N)NC(=O)[C@H](Cc1ccccc1)NC(=O)[C@H](Cc1cnc[nH]1)NC(=O)[C@@H](NC(=O)[C@H](Cc1ccccc1)NC(=O)[C@H](CC(C)C)NC(=O)[C@H](CC(C)C)NC(=O)[C@H](CCC(N)=O)NC(=O)[C@H](CCC(N)=O)NC(=O)[C@H](CC(C)C)NC(C)=O)[C@@H](C)CC)C(=O)NCC(=O)N[C@@H](CCCNC(=N)N)C(=O)N[C@@H](CCCNC(=N)N)C(=O)N[C@@H](CCCNC(=N)N)C(=O)N[C@@H](CCCNC(=N)N)C(=O)N[C@@H](CCCNC(=N)N)C(=O)N[C@@H](CCCNC(=N)N)C(=O)N[C@@H](CCCNC(=N)N)C(=O)N[C@@H](CCCNC(=N)N)C(N)=O | Toxic |  | IC50 [2]: 130 nM; IC50 [3]: 60 nM |
| CC[C@H](C)[C@H](NC(=O)[C@H](C)NC(=O)[C@H](CCC(=O)O)NC(C)=O)C(=O)N[C@H](C(=O)N[C@@H](CCCNC(=N)N)C(=O)N[C@H](C(=O)N[C@@H](CC(C)C)C(=O)N[C@@H](CCC(N)=O)C(=O)N[C@@H](CCC(N)=O)C(=O)N[C@@H](CC(C)C)C(=O)N[C@@H](CC(C)C)C(=O)N[C@@H](Cc1ccccc1)C(=O)N[C@H](C(=O)N[C@@H](Cc1cnc[nH]1)C(=O)N[C@@H](Cc1ccccc1)C(=O)N[C@@H](CCCNC(=N)N)C(=O)N[C@H](C(=O)NCC(=O)N[C@@H](CCCNC(=N)N)C(=O)N[C@@H](CCCNC(=N)N)C(=O)N[C@@H](CCCNC(=N)N)C(=O)N[C@@H](CCCNC(=N)N)C(=O)N[C@@H](CCCNC(=N)N)C(=O)N[C@@H](CCCNC(=N)N)C(=O)N[C@@H](CCCNC(=N)N)C(=O)N[C@@H](CCCNC(=N)N)C(N)=O)[C@@H](C)CC)[C@@H](C)CC)[C@@H](C)CC)[C@@H](C)CC |  |  | Activity [4]: inactive; IC50 [2]: 90 nM; IC50 [3]: 40 nM; Activity [5]: Active |
| CC[C@H](C)[C@H](NC(=O)[C@H](C)NC(=O)[C@H](CCC(=O)O)NC(C)=O)C(=O)N[C@H](C(=O)N[C@@H](CCCNC(=N)N)C(=O)N[C@H](C(=O)N[C@@H](CC(C)C)C(=O)N[C@@H](CCC(N)=O)C(=O)N[C@@H](CCC(N)=O)C(=O)N[C@@H](CC(C)C)C(=O)N[C@@H](CC(C)C)C(=O)N[C@@H](Cc1ccccc1)C(=O)N[C@H](C(=O)N[C@@H](CCC(=O)O)C(=O)N[C@@H](Cc1ccccc1)C(=O)N[C@@H](CCCNC(=N)N)C(=O)N[C@H](C(=O)N[C@@H](CCCCN)C(=O)N[C@@H](CCCNC(=N)N)C(=O)N[C@@H](CCCNC(=N)N)C(=O)N[C@@H](CCCNC(=N)N)C(=O)N[C@@H](CCCNC(=N)N)C(=O)N[C@@H](CCCNC(=N)N)C(=O)N[C@@H](CCCNC(=N)N)C(=O)N[C@@H](CCCNC(=N)N)C(=O)N[C@@H](CCCNC(=N)N)C(N)=O)[C@@H](C)CC)[C@@H](C)CC)[C@@H](C)CC)[C@@H](C)CC |  |  | Activity [6]: Active |
| CC[C@H](C)[C@H](NC(=O)[C@H](CCCNC(=N)N)NC(=O)[C@H](Cc1ccccc1)NC(=O)[C@H](Cc1cnc[nH]1)NC(=O)[C@@H](NC(=O)[C@H](Cc1ccccc1)NC(=O)[C@H](CC(C)C)NC(=O)[C@H](CC(C)C)NC(=O)[C@H](CCC(N)=O)NC(=O)[C@H](CCC(N)=O)NC(=O)[C@H](CC(C)C)NC(=O)[C@H](CCCCN)NC(=O)[C@H](CCCNC(=N)N)NC(=O)[C@@H](NC(=O)[C@@H](NC(=O)[C@H](CCC(=O)O)NC(=O)[C@H](CCC(=O)O)NC(C)=O)[C@@H](C)CC)[C@@H](C)CC)[C@@H](C)CC)C(=O)NCC(=O)N[C@@H](CCCNC(=N)N)C(=O)N[C@@H](CCCNC(=N)N)C(=O)N[C@@H](CCCNC(=N)N)C(=O)N[C@@H](CCCNC(=N)N)C(=O)N[C@@H](CCCNC(=N)N)C(=O)N[C@@H](CCCNC(=N)N)C(=O)N[C@@H](CCCNC(=N)N)C(=O)N[C@@H](CCCNC(=N)N)C(N)=O |  |  | Activity [4]: inactive |
| Ac-AQQLLFIHFRIGRRRRRRRR-NH2 |  | Dose-dependent effect |  |
| Ac-EAEIRIKQQLLFIHFRIGRRRRRRRR-NH2 |  |  | Activity [4]: Active |
| Ac-EAIERILKQLLFIHFRIGRRRRRRRR-NH2 |  |  | Activity [6]: Active |
| Ac-EAIIRILQELLFKHFRIGRRRRRRRR-NH2 |  |  | Activity [4]: inactive |
| Ac-EAIIRILQQLEFIHKRIGRRRRRRRR-NH2 |  |  | Activity [6]: Active |
| Ac-EEIIRKLQQLLFIEFRIKRRRRRRRR-NH2 |  |  | Activity [4]: inactive |
| Ac-LAQLLFIHFRIGRRRRRRRR-NH2 | Toxic | Dose-dependent effect |  |
| Ac-LQALLFIHFRIGRRRRRRRR-NH2 | Toxic | Dose-dependent effect |  |
| Ac-LQQALFIHFRIGRRRRRRRR-NH2 | Toxic | Dose-dependent effect |  |
| Ac-LQQLAFIHFRIGRRRRRRRR-NH2 | Toxic | Dose-dependent effect |  |
| Ac-LQQLLAIHFRIGRRRRRRRR-NH2 | Toxic | Dose-dependent effect | Activity [8]: inactive |
| Ac-LQQLLFAHFRIGRRRRRRRR-NH2 |  | Dose-dependent effect | Activity [8]: inactive; Activity [9]: Toxic |
| Ac-LQQLLFIAFRIGRRRRRRRR-NH2 |  | Dose-dependent effect | Activity [9]: Toxic |
| Ac-LQQLLFIHARIGRRRRRRRR-NH2 | Toxic | Dose-dependent effect |  |
| Ac-LQQLLFIHFAIGRRRRRRRR-NH2 | Toxic | Dose-dependent effect |  |
| Ac-LQQLLFIHFRAGRRRRRRRR-NH2 |  | Dose-dependent effect |  |
| Ac-LQQLLFIHFRIARRRRRRRR-NH2 |  | Dose-dependent effect | IC50 [2]: 90 nM |
